The target in series [1] is Vascular endothelial growth factor receptor 2 (Homo sapiens, UniProt P35968). Put plainly: Inhibition of VEGFR2.
Series [2] deals with Cyclin-dependent kinase 1 (Homo sapiens, UniProt P06493). Put plainly: Inhibition of CDK1.
In another series the test system is A-375. Put plainly: Antiproliferative activity against human A375 cells. Type of series: functional, cell-based.
Another series concerns HCT-116. Put plainly: Antiproliferative activity against human HCT116 cells. Format: functional, cell-based.
Another series relates to HeLa. Put plainly: Antiproliferative activity against human HeLa cells. Type of series: functional, cell-based.
Series [3] can be described thus: Bioavailability in Sprague-Dawley rat at 10 mg/kg, po. Type of series: ADME, organism-based. The conditions noted are these: in vivo. A digest of the protocol: (§1)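 Male Sprague-Dawley rats were given single doses orally at 10 mg/kg in 0.5% Methocel and intravenously at 2 mg/kg in 10% Solutol. Plasma concentrations were followed to derive AUC (µM h), Cmax (µM), half-life (h), clearance (mL/min/kg), steady-state volume of distribution (L/kg) and oral bioavailability (%).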

The nature of series [4]: Half life in Sprague-Dawley rat at 10 mg/kg, po. Type of series: ADME, organism-based. Set-up: dose 10 mg/kg, route oral. The conditions noted are these: in vivo. A digest of the protocol: as §1
The nature of series [5]: Cmax in Sprague-Dawley rat at 10 mg/kg, po. Format: ADME, organism-based. Set-up: dose 10 mg/kg, route oral. The conditions noted are these: in vivo. In a few lines: as §1
The nature of series [6]: AUC in Sprague-Dawley rat at 10 mg/kg, po. Format: ADME, organism-based. On the set-up: dose 10 mg/kg, route oral. The note with it: plasma. In a few lines:
as §1

Series [7] can be described thus: Half life in Sprague-Dawley rat at 2 mg/kg, iv. Set-up: dose 2 mg/kg, route intravenous. The note with it: in vivo. Type of series: ADME, organism-based. A digest of the protocol:
as §1

Series [8] in a line: Cmax in Sprague-Dawley rat at 2 mg/kg, iv. Format: ADME, organism-based. Set-up: dose 2 mg/kg, route intravenous. The conditions noted are these: in vivo. A digest of the protocol: as §1
The nature of series [9]: AUC in Sprague-Dawley rat at 2 mg/kg, iv. Type of series: ADME, organism-based. On the set-up: dose 2 mg/kg, route intravenous. The conditions noted are these: plasma. A digest of the protocol:
as §1

Series [10] is described as follows: Clearance in Sprague-Dawley rat. Type of series: ADME, organism-based. The conditions noted are these: in vivo. A digest of the protocol: as §1
The nature of series [11]: Volume of distribution at steady state in Sprague-Dawley rat. Type of series: ADME, organism-based. The note with it: in vivo, read-out: Vss. A digest of the protocol: as §1

Chain of Cyclin-dependent kinase 1 (P06493 whole entry): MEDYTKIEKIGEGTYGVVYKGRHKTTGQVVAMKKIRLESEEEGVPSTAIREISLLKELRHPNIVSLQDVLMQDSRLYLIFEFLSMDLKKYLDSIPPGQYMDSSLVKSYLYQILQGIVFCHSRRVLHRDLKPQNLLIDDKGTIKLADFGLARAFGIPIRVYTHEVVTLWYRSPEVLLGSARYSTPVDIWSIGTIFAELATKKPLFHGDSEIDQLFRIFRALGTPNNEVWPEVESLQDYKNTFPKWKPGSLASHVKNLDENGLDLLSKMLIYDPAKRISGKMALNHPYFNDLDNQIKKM
Chain of Vascular endothelial growth factor receptor 2 (P35968 whole entry): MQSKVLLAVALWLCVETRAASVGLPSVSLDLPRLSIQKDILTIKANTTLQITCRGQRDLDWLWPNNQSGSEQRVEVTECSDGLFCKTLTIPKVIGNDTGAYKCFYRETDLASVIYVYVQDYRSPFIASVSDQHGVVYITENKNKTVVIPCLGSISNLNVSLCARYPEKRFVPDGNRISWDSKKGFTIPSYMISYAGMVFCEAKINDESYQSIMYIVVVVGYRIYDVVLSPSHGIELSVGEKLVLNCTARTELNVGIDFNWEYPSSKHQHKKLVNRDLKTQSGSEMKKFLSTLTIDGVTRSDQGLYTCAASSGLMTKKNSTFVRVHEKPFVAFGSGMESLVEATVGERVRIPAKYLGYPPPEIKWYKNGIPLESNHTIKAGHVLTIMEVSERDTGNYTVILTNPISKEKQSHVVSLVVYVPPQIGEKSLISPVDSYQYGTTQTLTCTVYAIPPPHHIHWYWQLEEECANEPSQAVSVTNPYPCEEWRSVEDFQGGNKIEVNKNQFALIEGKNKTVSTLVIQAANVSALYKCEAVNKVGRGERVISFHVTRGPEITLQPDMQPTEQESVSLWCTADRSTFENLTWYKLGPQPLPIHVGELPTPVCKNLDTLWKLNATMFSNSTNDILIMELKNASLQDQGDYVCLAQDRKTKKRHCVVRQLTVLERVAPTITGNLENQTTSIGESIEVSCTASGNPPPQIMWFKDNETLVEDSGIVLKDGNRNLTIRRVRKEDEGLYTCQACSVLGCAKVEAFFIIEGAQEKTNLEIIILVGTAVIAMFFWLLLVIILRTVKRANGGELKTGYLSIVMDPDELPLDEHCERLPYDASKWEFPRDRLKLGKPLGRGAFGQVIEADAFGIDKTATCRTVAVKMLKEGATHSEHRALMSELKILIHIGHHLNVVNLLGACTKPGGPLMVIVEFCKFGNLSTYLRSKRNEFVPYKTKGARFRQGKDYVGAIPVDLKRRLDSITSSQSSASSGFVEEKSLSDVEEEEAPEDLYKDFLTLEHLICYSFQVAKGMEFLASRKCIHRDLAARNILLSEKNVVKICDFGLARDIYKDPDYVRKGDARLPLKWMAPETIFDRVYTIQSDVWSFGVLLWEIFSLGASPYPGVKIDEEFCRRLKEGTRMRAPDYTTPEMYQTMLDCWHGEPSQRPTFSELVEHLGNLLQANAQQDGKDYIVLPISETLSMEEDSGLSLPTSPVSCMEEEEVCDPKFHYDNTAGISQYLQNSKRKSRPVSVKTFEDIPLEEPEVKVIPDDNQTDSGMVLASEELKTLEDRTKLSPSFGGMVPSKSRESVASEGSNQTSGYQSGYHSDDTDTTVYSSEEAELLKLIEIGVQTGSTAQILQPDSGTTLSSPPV

Take `CC(C)(N)c1ccc(-c2nc(Nc3ccc(CCO)cc3)ncc2Cl)cc1`: the IC50 in [1] is 0.069 µM; in series [2], 0.687 µM; in the series with A-375, 1.37 µM; in the series on HCT-116, 1.6 µM; with HeLa it was 2.92 µM. The bioavailability in [3] was 55%. Moreover, the half-life in [4] was 4.5 h; in series [7], 4.9 h. Moreover, the maximum concentration (Cmax) turned out to be 1.11 µM in [5] and 1.43 µM in [8]. In addition, the results for the AUC in series [6] and in series [9] were 7.65 µM·h and 2.77 µM·h, respectively. This molecule showed a clearance in series [10] of 2.04 L/h/kg. Also, in [11], the Vd worked out at 10.7 L/kg.
Take `CC(C)(N)c1ccc(-c2nc(Nc3ccc(CCN4CCCC4)cc3)ncc2Cl)cc1`: the IC50 in series [1] was 0.026 µM; in series [2], 0.808 µM; in the series with A-375, 0.247 µM; with HCT-116 it was 0.359 µM; in the series on HeLa, 0.339 µM.
On to `CC(C)(N)c1ccc(-c2nc(Nc3ccc(CCN4CCOCC4)cc3)ncc2Cl)cc1`, for which the IC50 in series [1] stood at 0.148 µM; in [2], 2.77 µM; in the series with A-375, 3.17 µM; with HCT-116, 3.22 µM; with HeLa, 3.01 µM.
The corresponding values for `CN(C)CCc1ccc(Nc2ncc(Cl)c(-c3n[nH]c4ccccc34)n2)cc1` are 0.314 µM, 0.781 µM, 3.97 µM, 3.76 µM and 3.06 µM.
In the case of `CN1CCN(CCc2ccc(Nc3ncc(Cl)c(-c4c[nH]c5ccccc45)n3)cc2)CC1`, the IC50 came out at 0.007 µM in series [1]; 0.18 µM in series [2]; 3.93 µM with A-375; 3.05 µM in the series with HCT-116; 3.33 µM with HeLa.
On to `Clc1cnc(Nc2ccc(CCN3CCCC3)cc2)nc1-c1ccc2cc[nH]c2c1`, for which the IC50 in series [1] is 0.016 µM; in series [2], 1.54 µM; in the series on A-375, 1.97 µM; in the series on HCT-116, 1.68 µM; in the series with HeLa it was 0.973 µM. In series [3], this molecule showed a bioavailability of 70%. Moreover, the results for the half-life in [4] and in [7] were 2.6 h and 3.9 h, respectively. Also, the Cmax in series [5] came to 0.72 µM; in series [8], 0.67 µM. For the same molecule, the figures for the AUC in [6] and in [9] were 5.74 µM·h and 1.63 µM·h, respectively. The same molecule displayed a clearance in series [10] of 3.06 L/h/kg. Besides, in [11], the Vd was determined as 16.3 L/kg.
In the case of `CN(C)CCc1ccc(Nc2ncc(Cl)c(-c3cccs3)n2)cc1`, the IC50 in [1] was found to be 0.159 µM; in series [2] it was 0.461 µM; in the series with A-375, 0.016 µM; in the series with HCT-116 it was 0.228 µM; in the series on HeLa, 1.24 µM.
For `CC(C)(N)c1ccc(-c2nc(Nc3cccc(Br)c3)ncc2Cl)cc1`, the IC50 in series [1] is 0.348 µM; in [2], 1.04 µM; in the series with A-375, 2.61 µM; with HCT-116, 3.69 µM; with HeLa, 3.35 µM.
As to `Cc1nc(C)c(-c2nc(Nc3ccc(CCN(C)C)cc3)ncc2Cl)s1`, the IC50 was 0.797 µM in series [1]; 0.439 µM in series [2]; 0.399 µM in the series on A-375; 0.391 µM in the series on HCT-116; 0.431 µM with HeLa.
The matching figures for `CN(C)CCc1ccc(Nc2ncc(Cl)c(-c3c[nH]c4ccccc34)n2)cc1`: 0.007 µM, 0.048 µM, 0.05 µM, 0.084 µM and 0.075 µM.
Turning to `CN(C)CCc1ccc(Nc2ncc(Cl)c(-c3ccc4[nH]ccc4c3)n2)cc1`, the IC50 in series [1] stood at 0.103 µM; in series [2] it was 0.847 µM; in the series with A-375, 0.03 µM; with HCT-116 it was 0.321 µM; in the series on HeLa, 0.596 µM.
The matching figures for `CN(C)CCc1ccc(Nc2ncc(Cl)c(-c3ccc4cc[nH]c4c3)n2)cc1`: 0.015 µM, 1.77 µM, 0.336 µM, 0.446 µM and 0.472 µM.
Turning to `CN(C)CCc1ccc(Nc2ncc(Cl)c(-c3cccc4cc[nH]c34)n2)cc1`, the IC50 in [1] amounted to 0.455 µM; in series [2] it was 0.334 µM; with A-375, 0.774 µM; in the series on HCT-116 it was 0.47 µM; with HeLa, 1.29 µM.
The matching figures for `CN1CCN(CCc2ccc(Nc3ncc(Cl)c(-c4ccc(C(C)(C)N)cc4)n3)cc2)CC1`: 0.076 µM, 1.61 µM, 0.868 µM, 1.3 µM and 0.811 µM.
The matching figures for `CN(C)CCc1ccc(Nc2ncc(Cl)c(-c3cccc4[nH]ccc34)n2)cc1`: 0.216 µM, 0.54 µM, 0.21 µM, 0.084 µM and 0.292 µM.
The corresponding values for `CNCCc1ccc(Nc2ncc(Cl)c(-c3ccc(C(C)(C)N)cc3)n2)cc1` are 0.033 µM, 1.06 µM, 0.175 µM, 0.885 µM and 0.542 µM.
In the case of `CN(C)CCc1ccc(Nc2ncc(Cl)c(-c3ccc(C(C)(C)N)cc3)n2)cc1`, the IC50 is 0.019 µM in [1]; 1.14 µM in series [2]; 0.163 µM in the series on A-375; 1.68 µM with HCT-116; 0.5 µM in the series on HeLa.
Take `CCN1CCN(CCc2ccc(Nc3ncc(Cl)c(-c4ccc5cc[nH]c5c4)n3)cc2)CC1`: the IC50 in [1] was determined as 0.037 µM; in [2], 1.24 µM; in the series with A-375, 2.57 µM; in the series with HCT-116 it was 2.45 µM; in the series on HeLa it was 2.08 µM. The bioavailability in series [3] is 40%. Moreover, the half-life in series [4] was 4.6 h; in [7], 5.8 h. In addition, the Cmax was 0.59 µM in [5] and 0.96 µM in series [8]. In addition, the AUC was found to be 6.12 µM·h in series [6] and 3.06 µM·h in [9]. In [10], this molecule registered a clearance of 1.5 L/h/kg. In addition, the Vd in series [11] came to 10.1 L/kg.

Usually IC50 stands for the point on the concentration scale where inhibition reaches its midpoint. The term bioavailability denotes the share of a dose that reaches the circulation, judged against a reference dose that is usually intravenous. Usually half-life stands for the time in which the quantity being followed falls by half. Read a low half-life as fast loss. A word on the Cmax: it is the peak of the concentration-time curve. The AUC is the area under the concentration-time curve, a measure of exposure. In general, clearance refers to the rate of elimination divided by the concentration.

(Values after ChEMBL document CHEMBL1147841, “Synthesis and biological study of 2-amino-4-aryl-5-chloropyrimidine analogues as inhibitors of VEGFR-2 and cyclin dependent kinase 1 (CDK1)” (Bioorg Med Chem Lett, 2007).)
